Reference: ChEMBL document CHEMBL1955724, “Synthesis, antimicrobial and anticancer activities of a novel series of diphenyl 1-(pyridin-3-yl)ethylphosphonates” (Bioorg Med Chem, 2012)
Converted amounts (≈) assume the structure as drawn. Blank lines part the entries; values can stand above or below the compound they belong to.

What was measured:
[1] = tested on: Staphylococcus aureus; assay: Antibacterial activity against Staphylococcus aureus ATCC 25292 after 24 to 48 hrs by agar disc diffusion method; assay type: functional
Outline: (§1)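 Filter-paper discs (5 mm) were impregnated with compound in DMSO at […]. Nutrient agar was seeded with 100 µL inoculum: 5 × 10^5 for bacteria, 4 × 10^4 for yeasts. Controls were ciprofloxacin discs for bacteria, amphotericin B discs for yeasts, and DMSO blanks. Plates were held at 37 °C for 24–48 h; zone diameter (mm) given as triplicate mean ± SD.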

[2] = tested on: Bacillus subtilis; assay: Antibacterial activity against Bacillus subtilis PC1219 after 24 to 48 hrs by agar disc diffusion method; assay type: functional; outline: as §1
[3] = tested on: Escherichia coli; assay: Antibacterial activity against Escherichia coli NCIM2065 after 24 to 48 hrs by agar disc diffusion method; assay type: functional; outline: as §1
[4] = tested on: Staphylococcus aureus; assay: Antibacterial activity against Staphylococcus aureus ATCC 25292 at 10 mg after 24 to 48 hrs by agar well diffusion method; assay type: functional; settings: read-out: DIZ
Outline: (§2)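 Cut-plug well assay: each well filled with 10 mg of powdered compound. Bacteria were on nutrient agar (peptone, beef extract, NaCl) at pH 7, and yeasts on Sabouraud agar (glucose, peptone) at pH 6.0. Plates were incubated at 30 °C for 24–48 h, and inhibition zone diameters were measured in triplicate.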

[5] = tested on: Saccharomyces cerevisiae; assay: Antifungal activity against Saccharomyces cerevisiae at 10 mg after 24 to 48 hrs by agar well diffusion method; assay type: functional; settings: read-out: DIZ; outline: as §2
[6] = tested on: Artemia salina; assay: (§3) Toxicity in Artemia salina assessed as mortality at 100 ug/mL after 72 hrs; assay type: organism-based; settings: in vivo, 72 h
Outline: (§4)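 Artemia salina larvae, 20 per 5 mL saline vial, were exposed to compound at […]. Three replicates were run per concentration. Living larvae were counted after 72 h, with data as mean ± SD.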

[7] = Toxicity in Artemia salina assessed as mortality at 1000 ug/mL after 72 hrs; assay type: organism-based; settings: in vivo, read-out: Activity; outline: as §4
[8] = tested on: MCF7; assay: Cytotoxicity against human MCF7 cells after 72 hrs by sulforhodamine B assay; assay type: functional, cell-based; settings: MCF7, 72 h
[9] = tested on: Escherichia coli; assay: Antibacterial activity against Escherichia coli NCIM2065 at 10 mg after 24 to 48 hrs by agar well diffusion method; assay type: functional; settings: read-out: DIZ; outline: as §2
[10] = Ratio of IC50 for human MCF7 cells to LD50 for Artemia salina
[11] = tested on: Bacillus subtilis; assay: Antibacterial activity against Bacillus subtilis PC1219 at 10 mg after 24 to 48 hrs by agar well diffusion method; assay type: functional; settings: read-out: DIZ; outline: as §2
[12] = Ratio of IC50 for human HepG2 cells to LD50 for Artemia salina
[13] = tested on: Candida albicans; assay: Antifungal activity against Candida albicans after 24 to 48 hrs by agar disc diffusion method; assay type: functional; outline: as §1
[14] = Toxicity in Artemia salina assessed as mortality after 72 hrs; assay type: organism-based; settings: in vivo, read-out: LD50; outline: as §4
[15] = tested on: Saccharomyces cerevisiae; assay: Antifungal activity against Saccharomyces cerevisiae after 24 to 48 hrs by agar disc diffusion method; assay type: functional; outline: as §1
[16] = tested on: Candida albicans; assay: Antifungal activity against Candida albicans at 10 mg after 24 to 48 hrs by agar well diffusion method; assay type: functional; settings: read-out: DIZ; outline: as §2
[17] = tested on: HepG2; assay: Cytotoxicity against human HepG2 cells after 72 hrs by sulforhodamine B assay; assay type: functional, cell-based; settings: HepG2, 72 h
[18] = as §3; assay type: organism-based; settings: in vivo, read-out: Activity; outline: as §4

Compound: O=C(O)c1cn(C2CC2)c2cc(N3CCNCC3)c(F)cc2c1=O [CIPROFLOXACIN]
- MIC [1]: 5 µg/mL (≈ 15.1 µM)
- MIC [2]: 5 µg/mL (≈ 15.1 µM)
- MIC [3]: 5 µg/mL (≈ 15.1 µM)

Compound: CC(Nc1ccccc1)(c1cccnc1)P(=O)(Oc1ccccc1)Oc1ccccc1 (centres undefined)
- zone of inhibition at 10000 µg/disc [4]: 12 mm
- zone of inhibition at 10000 µg/disc [5]: 14 mm
- Activity [6]: Non-toxic
- mortality at 72 h, 1000 ug/mL [7]: 60%
- IC50 [8]: 18.2 µg/mL (≈ 42.3 µM)
- zone of inhibition at 10000 µg/disc [9]: 13 mm
- Ratio [10]: 0.02
- zone of inhibition at 10000 µg/disc [11]: 15 mm
- MIC [1]: 10 µg/mL (≈ 23.2 µM)
- Ratio [12]: 0.019
- MIC [13]: 10 µg/mL (≈ 23.2 µM)
- MIC [2]: 10 µg/mL (≈ 23.2 µM)
- LC50 at 72 h [14]: 915 µg/mL (≈ 2130 µM)
- MIC [15]: 10 µg/mL (≈ 23.2 µM)
- zone of inhibition at 10000 µg/disc [16]: 13 mm
- MIC [3]: 100 µg/mL (≈ 232 µM)
- IC50 [17]: 17.3 µg/mL (≈ 40.2 µM)

Compound: CC(NNc1ccccc1)(c1cccnc1)P(=O)(Oc1ccccc1)Oc1ccccc1 (centres undefined)
- zone of inhibition at 10000 µg/disc [4]: 28 mm
- zone of inhibition at 10000 µg/disc [5]: 27 mm
- Activity [6]: Non-toxic
- mortality at 72 h, 1000 ug/mL [7]: 60%
- IC50 [8]: 19.4 µg/mL (≈ 43.6 µM)
- zone of inhibition at 10000 µg/disc [9]: 32 mm
- Ratio [10]: 0.023
- zone of inhibition at 10000 µg/disc [11]: 26 mm
- MIC [1]: 10 µg/mL (≈ 22.4 µM)
- Ratio [12]: 0.02
- MIC [13]: 10 µg/mL (≈ 22.4 µM)
- MIC [2]: 10 µg/mL (≈ 22.4 µM)
- LC50 at 72 h [14]: 843 µg/mL (≈ 1890 µM)
- MIC [15]: 10 µg/mL (≈ 22.4 µM)
- zone of inhibition at 10000 µg/disc [16]: 26 mm
- MIC [3]: 10 µg/mL (≈ 22.4 µM)
- IC50 [17]: 17.6 µg/mL (≈ 39.5 µM)

Compound: CC(Nc1ccc(O)cc1)(c1cccnc1)P(=O)(Oc1ccccc1)Oc1ccccc1 (centres undefined)
- zone of inhibition at 10000 µg/disc [4]: 21 mm
- zone of inhibition at 10000 µg/disc [5]: 16 mm
- Activity [6]: Non-toxic
- mortality at 72 h, 1000 ug/mL [7]: 60%
- IC50 [8]: 19.6 µg/mL (≈ 43.9 µM)
- zone of inhibition at 10000 µg/disc [9]: 20 mm
- Ratio [10]: 0.02
- zone of inhibition at 10000 µg/disc [11]: 20 mm
- MIC [1]: 10 µg/mL (≈ 22.4 µM)
- Ratio [12]: 0.017
- MIC [13]: 10 µg/mL (≈ 22.4 µM)
- MIC [2]: 10 µg/mL (≈ 22.4 µM)
- LC50 at 72 h [14]: 1000 µg/mL (≈ 2240 µM)
- MIC [15]: 10 µg/mL (≈ 22.4 µM)
- zone of inhibition at 10000 µg/disc [16]: 15 mm
- MIC [3]: 10 µg/mL (≈ 22.4 µM)
- IC50 [17]: 17.1 µg/mL (≈ 38.3 µM)

Compound: Cc1ccc(NC(C)(c2cccnc2)P(=O)(Oc2ccccc2)Oc2ccccc2)cc1 (centres undefined)
- zone of inhibition at 10000 µg/disc [4]: 19 mm
- zone of inhibition at 10000 µg/disc [5]: 16 mm
- mortality at 72 h, 1000 ug/mL [7]: 10%
- IC50 [8]: 20.2 µg/mL (≈ 45.4 µM)
- zone of inhibition at 10000 µg/disc [9]: 22 mm
- Ratio [10]: 0.243
- zone of inhibition at 10000 µg/disc [11]: 15 mm
- MIC [1]: 50 µg/mL (≈ 112 µM)
- Ratio [12]: 0.16
- MIC [13]: 10 µg/mL (≈ 22.5 µM)
- MIC [2]: 10 µg/mL (≈ 22.5 µM)
- LC50 at 72 h [14]: 83 µg/mL (≈ 187 µM)
- MIC [15]: 10 µg/mL (≈ 22.5 µM)
- zone of inhibition at 10000 µg/disc [16]: 17 mm
- MIC [3]: 10 µg/mL (≈ 22.5 µM)
- IC50 [17]: 13.3 µg/mL (≈ 29.9 µM)

Compound: CC(Nc1ccc(Cl)cc1)(c1cccnc1)P(=O)(Oc1ccccc1)Oc1ccccc1 (centres undefined)
- zone of inhibition at 10000 µg/disc [4]: 21 mm
- zone of inhibition at 10000 µg/disc [5]: 23 mm
- mortality at 72 h, 100 ug/mL [18]: 15%
- mortality at 72 h, 1000 ug/mL [7]: 100%
- IC50 [8]: 17.6 µg/mL (≈ 37.9 µM)
- zone of inhibition at 10000 µg/disc [9]: 20 mm
- Ratio [10]: 0.463
- zone of inhibition at 10000 µg/disc [11]: 25 mm
- MIC [1]: 10 µg/mL (≈ 21.5 µM)
- Ratio [12]: 0.415
- MIC [13]: 10 µg/mL (≈ 21.5 µM)
- MIC [2]: 10 µg/mL (≈ 21.5 µM)
- LC50 at 72 h [14]: 38 µg/mL (≈ 81.7 µM)
- MIC [15]: 10 µg/mL (≈ 21.5 µM)
- zone of inhibition at 10000 µg/disc [16]: 23 mm
- MIC [3]: 10 µg/mL (≈ 21.5 µM)
- IC50 [17]: 15.8 µg/mL (≈ 34 µM)

- MIC [13]: 15 µg/mL (≈ 16.2 µM)
- MIC [15]: 15 µg/mL (≈ 16.2 µM)
Compound: C[C@@H]1[C@H](O)[C@@H](C)/C=C/C=C/C=C/C=C/C=C/C=C/C=C/[C@H](O[C@@H]2O[C@H](C)[C@@H](O)[C@H](N)[C@@H]2O)C[C@@H]2O[C@](O)(C[C@@H](O)C[C@@H](O)[C@H](O)CC[C@@H](O)C[C@@H](O)CC(=O)O[C@H]1C)C[C@H](O)[C@H]2C(=O)O [AMPHOTERICIN B]
